Test results published in ChEMBL document CHEMBL1138529, “Efficacy, pharmacokinetics, and metabolism of tetrahydroquinoline inhibitors of Plasmodium falciparum protein farnesyltransferase” (Antimicrob Agents Chemother, 2007).
pEC50, pIC50: −log10 of the molar value.

Columns and labels:
[1] = Drug metabolism in bile duct cannulated Sprague-Dawley rat assessed as radioactive drug recovery in bile at 35 mg/kg, po after 18 hrs; format: ADME, organism-based; parameters: dose 35 mg/kg, route oral; settings: in vivo
Outline: (§1)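 Male bile-duct- and jugular-cannulated Sprague-Dawley rats (~350 g, three per compound) given 35 mg/kg 14C-labelled compound orally (80 μCi/kg) in 3% EtOH-7% Tween 80-90% saline. Urine, feces and bile collected for 18 h, cages washed with methanol-water, animals autopsied; radioactivity per matrix by liquid scintillation counting as mean % of dose.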

[2] = Drug metabolism in bile duct cannulated Sprague-Dawley rat assessed as radioactive drug recovery in urine at 35 mg/kg, po after 18 hrs; format: ADME, organism-based; parameters: dose 35 mg/kg, route oral; settings: in vivo; outline: as §1
[3] = Drug metabolism in bile duct cannulated Sprague-Dawley rat assessed as radioactive drug recovery in feces at 35 mg/kg, po after 18 hrs; format: ADME, organism-based; parameters: dose 35 mg/kg, route oral; settings: in vivo; outline: as §1
[4] = Drug metabolism in bile duct cannulated Sprague-Dawley rat assessed as radioactive drug recovery in gastrointestinal tract at 35 mg/kg, po after 18 hrs; format: ADME, organism-based; parameters: dose 35 mg/kg, route oral; settings: in vivo; outline: as §1
Rattus norvegicus [5] = test: Drug metabolism in bile duct cannulated Sprague-Dawley rat assessed as radioactive drug recovery at 35 mg/kg, po after 18 hrs; format: ADME, organism-based; parameters: dose 35 mg/kg, route oral; settings: in vivo; outline: as §1
Rattus norvegicus [6] = test: Toxicity in bile duct cannulated Sprague-Dawley rat assessed as incidence of adverse events at 35 mg/kg, po after 18 hrs; format: organism-based; parameters: dose 35 mg/kg, route oral; settings: in vivo
Outline: (§2)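 Male Sprague-Dawley rats, about 350 g, with jugular and bile-duct cannulae, allowed 1 week recovery; three per compound. Oral gavage 35 mg/kg in 3% EtOH-7% Tween 80-90% saline with 80 μCi/kg 14C tracer. Monitored 18 h. Plasma and blood-cell radioactivity measured by liquid scintillation counting and given as μg base equivalents/g.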

Rattus norvegicus [7] = test: Plasma concentration in bile duct cannulated Sprague-Dawley rat at 35 mg/kg, po after 0.5 hrs; format: ADME, organism-based; parameters: dose 35 mg/kg, route oral; settings: in vivo; outline: as §2
Rattus norvegicus [8] = test: Plasma concentration in bile duct cannulated Sprague-Dawley rat at 35 mg/kg, po after 1 hr; format: ADME, organism-based; parameters: dose 35 mg/kg, route oral; settings: in vivo; outline: as §2
Rattus norvegicus [9] = test: Plasma concentration in bile duct cannulated Sprague-Dawley rat at 35 mg/kg, po after 2 hrs; format: ADME, organism-based; parameters: dose 35 mg/kg, route oral; settings: in vivo; outline: as §2
Rattus norvegicus [10] = test: Plasma concentration in bile duct cannulated Sprague-Dawley rat at 35 mg/kg, po after 3 hrs; format: ADME, organism-based; parameters: dose 35 mg/kg, route oral; settings: in vivo; outline: as §2
Blood [11] = test: Drug level in bile duct cannulated Sprague-Dawley rat blood at 35 mg/kg, po after 0.5 hrs; format: ADME, organism-based; parameters: dose 35 mg/kg, route oral; settings: in vivo
Outline: (§3)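 Male Sprague-Dawley rats (~350 g), jugular vein and bile duct cannulated, 1 week recovery; three per compound dosed by oral gavage with 35 mg/kg in 3% EtOH-7% Tween 80-90% normal saline plus 80 μCi/kg 14C tracer. Plasma and blood cells sampled over 18 h; radioactivity by liquid scintillation, reported as mean μg base equivalents/g.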

Blood [12] = test: Drug level in bile duct cannulated Sprague-Dawley rat blood at 35 mg/kg, po after 1 hr; format: ADME, organism-based; parameters: dose 35 mg/kg, route oral; settings: in vivo; outline: as §3
Blood [13] = test: Drug level in bile duct cannulated Sprague-Dawley rat blood at 35 mg/kg, po after 2 hrs; format: ADME, organism-based; parameters: dose 35 mg/kg, route oral; settings: in vivo; outline: as §3
Blood [14] = test: Drug level in bile duct cannulated Sprague-Dawley rat blood at 35 mg/kg, po after 3 hrs; format: ADME, organism-based; parameters: dose 35 mg/kg, route oral; settings: in vivo; outline: as §3
Blood [15] = test: Drug level in bile duct cannulated Sprague-Dawley rat blood at 35 mg/kg, po after 4 hrs; format: ADME, organism-based; parameters: dose 35 mg/kg, route oral; settings: in vivo; outline: as §3
Blood [16] = test: Drug level in bile duct cannulated Sprague-Dawley rat blood at 35 mg/kg, po after 6 hrs; format: ADME, organism-based; parameters: dose 35 mg/kg, route oral; settings: in vivo; outline: as §3
Blood [17] = test: Drug level in bile duct cannulated Sprague-Dawley rat blood at 35 mg/kg, po after 18 hrs; format: ADME, organism-based; parameters: dose 35 mg/kg, route oral; settings: in vivo; outline: as §3
Rattus norvegicus [18] = test: Plasma concentration in bile duct cannulated Sprague-Dawley rat at 35 mg/kg, po after 18 hrs; settings: in vivo
[19] = Permeability from apical to basolateral side in human Caco-2 cells; format: ADME, cell-based; settings: read-out: permeability
[20] = AUC in BALB/c mouse at 50 mg/kg, po; format: ADME, organism-based; parameters: dose 50 mg/kg, route oral; settings: plasma
Outline: (§4)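 Three female BALB/c mice (lines for mice, 8–10 weeks) or three female Sprague-Dawley rats (10–12 weeks) per group; 50 mg/kg oral gavage in 3% EtOH-7% Tween 80-90% normal saline. Plasma sampled at set times (tail bleed in mice, saphenous vein in rats), extracted with acetonitrile plus internal standard, quantified by LC/MS; AUC as mean of three animals.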

[21] = Elimination half life in BALB/c mouse at 50 mg/kg, po; format: ADME, organism-based; parameters: dose 50 mg/kg, route oral; settings: in vivo, read-out: beta t1/2
Outline: (§5)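 50 mg/kg by oral gavage in 3% EtOH-7% Tween 80-90% normal saline to groups of three females (BALB/c mice, 8–10 weeks, tail bleed; Sprague-Dawley rats, 10–12 weeks, saphenous vein). Plasma extracted with acetonitrile/internal standard, LC/MS; means of three animals. Oral elimination half-life depends on absorption rate as well as elimination.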

[22] = Metabolic stability in rat liver microsomes; format: ADME, Microsome
Outline: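 Pooled female liver microsomes at 0.5 mg/ml in 0.1 M potassium phosphate pH 7.4, 3 mM MgCl2, 1 mM EDTA, with NADPH regenerating system (1 mM NADP+, 5 mM glucose-6-phosphate, 1 U/ml G6PDH). Preincubated 10 min at 37°C, then compound added to 1 μM final. Time points quenched with 3 volumes acetonitrile plus internal standard; parent quantified by LC/MS; half-life reported.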

[23] = AUC in Sprague-Dawley rat at 50 mg/kg, po; format: ADME, organism-based; parameters: dose 50 mg/kg, route oral; settings: plasma; outline: as §4
[24] = Cmax in Sprague-Dawley rat at 50 mg/kg, po; format: ADME, organism-based; parameters: dose 50 mg/kg, route oral; settings: in vivo; outline: as §5
[25] = Elimination half life in Sprague-Dawley rat at 50 mg/kg, po; format: ADME, organism-based; parameters: dose 50 mg/kg, route oral; settings: in vivo, read-out: beta t1/2; outline: as §5
[26] = Inhibition of Plasmodium falciparum protein farnesyltransferase by SPA method
Plasmodium falciparum [27] = test: Antiplasmodial activity against chloroquine-sensitive Plasmodium falciparum 3D7 by [3H]hypoxanthine uptake; format: functional; settings: read-out: ED50 (the source's name)
Outline: (§6)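 Asynchronous cultures at 0.5% parasitemia and 0.5% hematocrit in RPMI 1640 with 20% heat-inactivated human A+ plasma, exposed to serially diluted inhibitor (top final 5 μM, from DMSO stock) under 5% CO2/5% O2/90% N2 at 37°C for 48 h. [3H]hypoxanthine was then added for 24 h and harvested counts were background-subtracted against DMSO-only controls. ED50 came from linear regression, as the mean of duplicates.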

Plasmodium falciparum [28] = test: Antiplasmodial activity against chloroquine-resistant Plasmodium falciparum K1 by [3H]hypoxanthine uptake; format: functional; settings: read-out: ED50 (the source's name); outline: as §6
[29] = AUC in Sprague-Dawley rat at 2 mg/kg, iv; format: ADME, organism-based; parameters: dose 2 mg/kg, route intravenous; settings: plasma
Outline: (§7)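 Three female Sprague-Dawley rats per group (10–12 weeks), jugular-vein catheterized; 2 mg/kg in 3% EtOH-7% Tween 80-90% normal saline given through the catheter. Plasma drawn from the catheter at set times, acetonitrile extraction with internal standard, LC/MS quantification.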

[30] = Elimination half life in Sprague-Dawley rat at 2 mg/kg, iv; format: ADME, organism-based; parameters: dose 2 mg/kg, route intravenous; settings: in vivo, read-out: beta t1/2; outline: as §7
[31] = Oral bioavailability in Sprague-Dawley rat; format: ADME, organism-based; settings: in vivo
Outline: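 Female Sprague-Dawley rats, 10-12 weeks, three per group. Oral gavage at 50 mg/kg and jugular-catheter i.v. dose at 2 mg/kg, both in 3% EtOH-7% Tween 80-90% saline. Plasma taken over time, acetonitrile extraction with internal standard, LC/MS. Bioavailability computed as oral AUC/i.v. AUC.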

[32] = Drug metabolism in bile duct cannulated Sprague-Dawley rat assessed as radioactive drug recovery in carcass at 35 mg/kg, po after 18 hrs; format: ADME, organism-based; parameters: dose 35 mg/kg, route oral; settings: in vivo; outline: as §1
Rattus norvegicus [33] = test: Plasma concentration in bile duct cannulated Sprague-Dawley rat at 35 mg/kg, po after 4 hrs; format: ADME, organism-based; parameters: dose 35 mg/kg, route oral; settings: in vivo; outline: as §2
Rattus norvegicus [34] = test: Plasma concentration in bile duct cannulated Sprague-Dawley rat at 35 mg/kg, po after 6 hrs; format: ADME, organism-based; parameters: dose 35 mg/kg, route oral; settings: in vivo; outline: as §2

| SMILES | Drug uptake [1] [%] | Drug uptake [2] [%] | Drug uptake [3] [%] | Drug uptake [4] [%] | Drug uptake (Rattus norvegicus [5]) [%] | Activity (Rattus norvegicus [6]) | Cp (Rattus norvegicus [7]) [ug base equiv/g] | Cp (Rattus norvegicus [8]) [ug base equiv/g] | Cp (Rattus norvegicus [9]) [ug base equiv/g] | Cp (Rattus norvegicus [10]) [ug base equiv/g] | Drug uptake (Blood [11]) [ug base equiv/g] | Drug uptake (Blood [12]) [ug base equiv/g] | Drug uptake (Blood [13]) [ug base equiv/g] | Drug uptake (Blood [14]) [ug base equiv/g] | Drug uptake (Blood [15]) [ug base equiv/g] | Drug uptake (Blood [16]) [ug base equiv/g] | Drug uptake (Blood [17]) [ug base equiv/g] | Cp (Rattus norvegicus [18]) [ug base equiv/g] | also measured |
| --- | --- | --- | --- | --- | --- | --- | --- | --- | --- | --- | --- | --- | --- | --- | --- | --- | --- | --- | --- |
| Cn1cncc1CN1CC(N(CCn2cccc2)S(=O)(=O)c2ccccn2)Cc2cc([14C]#N)ccc21 (configuration not stated) | 27.1 | 1.6 | 33.7 | 40.3 | 104 | Non-toxic | 1.38 | 1.36 | 0.723 | 0.237 | 0.566 | 0.493 | 0.344 | 0.221 | 0.073 | 0.063 | 0.243 | 0.351 | – |
| Cn1cncc1CN1CC(N(CC2CCN(C(=O)OC(C)(C)C)CC2)S(=O)(=O)c2ccccn2)Cc2cc(C#N)ccc21 (configuration not stated) | – | – | – | – | – | – | – | – | – | – | – | – | – | – | – | – | – | – | Papp A→B [19]: 15.5 ×10⁻⁶ cm/s; AUC [20]: 11.8 µM·h; half-life [21]: 54 min; half-life [22]: 10 min; AUC [23]: 30.1 µM·h; Cmax [24]: 6.3 µM; half-life [25]: 151 min; pIC50 [26]: 8.82; pEC50 (Plasmodium falciparum [27]): 6.81; pEC50 (Plasmodium falciparum [28]): 6.74; AUC [29]: 0.967 µM·h; half-life [30]: 55 min; bioavailability [31]: 124% |
| Cn1cncc1CN1CC(N(CC2CCN(C(=O)OC(C)(C)C)CC2)S(=O)(=O)c2ccccn2)Cc2cc([14C]#N)ccc21 (configuration not stated) | 26.2 | 4.3 | 26.7 | 18.2 | 92.2 | Non-toxic | 1.5 | 2.01 | 2.14 | 2.2 | 0.442 | 0.909 | 1.03 | 0.821 | 0.729 | 0.623 | 0.344 | 0.34 | Drug uptake [32]: 9.7%; Cp (Rattus norvegicus [33]): 1.92 ug base equiv/g; Cp (Rattus norvegicus [34]): 1.23 ug base equiv/g |
